According to ChEMBL document CHEMBL1145100, “Structure-activity relationship of imidazo[1,2-a]pyridines as ligands for detecting beta-amyloid plaques in the brain” (J Med Chem, 2003):

Biological target: Amyloid-beta precursor protein (Homo sapiens, UniProt P05067)
Experiment: Inhibition constant against [125I]-7 (TZDM) binding to Amyloid beta 1-40 aggregates
In short: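 Abeta40 peptide aggregated at 0.5 mg/mL in pH 7.4 buffer (10 mM sodium phosphate, 1 mM EDTA), 37 °C for 36-42 h with shaking. Competition in 1 mL of 40% EtOH: fibrils 10-50 nM final, radiotracer 0.05 nM, inhibitors 10^-5 to 10^-10 M. Nonspecific binding with 2 µM thioflavin-T. Incubated 3 h at room temperature, then GF/B filtration with 10% ethanol washes and gamma counting. Ki from nonlinear regression.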

Sequence of Amyloid-beta precursor protein (P05067 whole entry): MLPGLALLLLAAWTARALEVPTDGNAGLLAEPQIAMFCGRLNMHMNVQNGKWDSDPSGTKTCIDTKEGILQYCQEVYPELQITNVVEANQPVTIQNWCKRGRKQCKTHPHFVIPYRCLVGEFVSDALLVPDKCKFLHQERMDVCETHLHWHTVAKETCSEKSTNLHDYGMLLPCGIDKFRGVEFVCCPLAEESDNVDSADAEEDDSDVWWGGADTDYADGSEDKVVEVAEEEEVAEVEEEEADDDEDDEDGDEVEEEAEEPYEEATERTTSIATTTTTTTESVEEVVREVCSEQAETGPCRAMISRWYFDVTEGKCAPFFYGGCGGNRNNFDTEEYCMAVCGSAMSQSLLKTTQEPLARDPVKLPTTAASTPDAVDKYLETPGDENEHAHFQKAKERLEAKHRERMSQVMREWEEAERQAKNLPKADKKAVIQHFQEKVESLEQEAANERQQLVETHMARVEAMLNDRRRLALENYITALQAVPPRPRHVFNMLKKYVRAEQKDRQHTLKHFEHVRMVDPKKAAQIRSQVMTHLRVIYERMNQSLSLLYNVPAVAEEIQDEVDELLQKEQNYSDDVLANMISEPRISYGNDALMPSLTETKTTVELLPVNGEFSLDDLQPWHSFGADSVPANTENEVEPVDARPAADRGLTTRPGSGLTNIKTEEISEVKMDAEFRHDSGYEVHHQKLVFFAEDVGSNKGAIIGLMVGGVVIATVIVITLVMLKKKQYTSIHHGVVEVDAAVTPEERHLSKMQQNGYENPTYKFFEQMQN

Compound	Ki [nM]
CN(C)c1ccc(-c2nc3ccc(I)cn3c2I)cc1	> 2000
Cc1ccc2nc(-c3ccc(N(C)C)cc3)cn2c1	242
CNc1ccc(-c2cn3cc(C)ccc3n2)cc1	> 2000
